Screening data as filed in PubChem BioAssay.
MT stabilize HCS – microtubule stabilization, imaging screen; HeLa tubulin immunostaining HCS, 24 h; share of cells brighter than vehicle mean+2SD; % tubulin-high responders, % at 10 µM; 200,000 compounds, 0.83% hits;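 active = plate Z-score above 3 for both tubulin-high and condensed-nucleus cell shares, with cell loss under 80%, at 10 µM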;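 note: anti alpha tubulin signal scored within the nucleus-defined area of each cell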
ROMK mod – modulators of human ROMK potassium channel | 130,000 compounds, 2% hits | Tet-inducible ROMK, thallium flux fluorescence; actives lie on both sides | B-score at 10 µM | P48048;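 active = signal ratio slope over the read window, or its plate-corrected B-score, at least 3 SD from the plate mean, either direction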;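 note: B-score of the F/F0 ratio slope over 7 to 12 s after thallium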
Target sequence (P48048 whole entry, looked up): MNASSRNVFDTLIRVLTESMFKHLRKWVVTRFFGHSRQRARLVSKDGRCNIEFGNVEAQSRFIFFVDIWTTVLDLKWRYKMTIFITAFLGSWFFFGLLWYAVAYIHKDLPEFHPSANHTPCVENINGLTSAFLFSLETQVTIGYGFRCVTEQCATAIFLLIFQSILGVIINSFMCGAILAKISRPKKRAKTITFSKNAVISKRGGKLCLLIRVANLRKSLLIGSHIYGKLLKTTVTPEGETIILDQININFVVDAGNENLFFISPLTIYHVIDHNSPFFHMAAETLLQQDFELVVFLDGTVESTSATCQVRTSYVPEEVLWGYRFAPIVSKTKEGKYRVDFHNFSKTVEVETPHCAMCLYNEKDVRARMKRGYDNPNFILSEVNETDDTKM
b-catenin transl – modulators of beta-catenin nuclear translocation. 190,000 compounds, 0.3% hits. HeLa beta-catenin nuclear translocation, immunofluorescence imaging. nuclear translocation activity, % at 5 µM;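 active = nuclear translocation activity above 50% at 5 µM, with a well cell count of 50 or more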;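 note: per-cell ratio of nuclear to cytoplasmic median beta-catenin stain intensity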
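Technique: fluorescence imaging of beta-catenin antibody stain plus DAPI / Material: human HeLa cell line / Incubation: compound treatment 24 h, 37°C, 5% CO2 / Read-out basis: % activation of per-cell nuclear versus cytoplasmic median beta-catenin signal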
Each line names hits and unclear results; the compound was inactive in the other large screens. Only some compounds are listed: those with a hit (about 1.9% of all), similar ones and a draw of the others.

O=C(c1ccco1)N1CCC(c2ccccc2)C1 (centres undefined)	none
CCn1c(=S)[nH]c2c(c1=O)C(C)(C)Cc1ccccc1-2	ROMK mod 4
CCOc1ccc(N(CC(=O)Nc2ccccc2C(=O)NC(C)CC)S(C)(=O)=O)cc1 (centres undefined)	none (no result: b-catenin transl)
Cc1ccnc(NC(=O)/C=C/c2cccs2)c1	MT stabilize HCS 14 (no result: ROMK mod)
COC(=O)c1cc(NC(=O)c2cccc(Cl)c2)c(=O)oc1/C=C/Nc1cc(C)cc(C)c1	ROMK mod -5.8
COc1ccccc1N(C(=O)c1snc(C(N)=O)c1N)C(C(=O)NCCC(C)C)c1ccco1 (centres undefined)	none
CNS(=O)(=O)c1ccc(C(C)(C)C)cc1	none
CCOC(=O)c1cc[nH]c1C	none (no result: b-catenin transl)
Cc1cc(C)c(C(=O)N2CCCC(CNC(=O)C3(c4ccc(Cl)cc4)CC3)C2)c(=O)[nH]1 (centres undefined)	none
O=C(c1cc(-c2cccnc2)nc2ccccc12)N1CCCc2ccccc21	MT stabilize HCS 14
NC(N)=N/N=C/c1ccc(Br)cc1	MT stabilize HCS 24, b-catenin transl 113
COc1ccccc1-c1cc(C(=O)Nc2cc(C)nn2-c2ccccc2)no1	MT stabilize HCS 47 (no result: ROMK mod)
CCCCCCC(=O)N/N=C/Cc1ccccc1	none (no result: ROMK mod)
Cc1ccc(C(=O)c2cc3c(cc2[N+](=O)[O-])OCCO3)cc1	none
COc1ccccc1NC(=O)c1oc2ccccc2c1NC(=O)c1cc(OC)c(OC)c(OC)c1	MT stabilize HCS 36 (no result: ROMK mod, b-catenin transl)
CCOC(=O)C(NC(C)=O)C(=O)Nc1ccc(C(C)C)cc1 (centres undefined)	none
COC(=O)Nc1[nH]ncc1[N+](=O)[O-]	none (no result: ROMK mod)
CCSC1=C(C#N)C(c2ccc(C)s2)CC(=O)N1 (centres undefined)	none
CCOC(=O)c1c(C)[nH]c(C(=O)NCc2ccco2)c1C	none
CCC(=O)c1ccc(OCC(=O)NCC2(N3CCCCC3)CCCCC2)cc1	none
Cc1ccc(NC(=O)c2cc(N3C(=O)C=CC3=O)ccc2Cl)cc1C	none
O=c1c2c3nc4ccccc4nc3n(Cc3ccccc3)c2ncn1Cc1ccco1	none (no result: ROMK mod)
COc1cc(-c2cc(C(=O)N3CCN(c4ccccn4)CC3)c3ccccc3n2)cc(OC)c1OC	none (no result: ROMK mod, b-catenin transl)
O=C(NNC(=S)Nc1ccc(Cl)c(Cl)c1)c1cccc([N+](=O)[O-])c1	ROMK mod 3 (no result: MT stabilize HCS)
Cc1ccc(/C=N/NC(=O)c2cc(C3CC3)nc3ccccc23)o1	MT stabilize HCS 23 (no result: ROMK mod)
N#CC1=C(N)Oc2cc(N)ccc2C1C1CCCCC1 (centres undefined)	MT stabilize HCS 46 (no result: b-catenin transl)
CCNC(=S)N(Cc1ccco1)Cc1cc2cc3c(cc2[nH]c1=O)OCCO3	none (no result: b-catenin transl)
COc1ccc(C2CC(=O)C=C(NCc3ccccc3)C2)cc1 (centres undefined)	none (no result: MT stabilize HCS, ROMK mod)
CCOc1cc(CNc2ccc(N3CCOCC3)cc2)cc(Br)c1OCC	none
CCN(CC)c1ccc(/C=N/NC(=O)c2ccccn2)cc1	none (no result: MT stabilize HCS, ROMK mod)
CCc1nnc(NC(=O)CSc2nnc3c(C)cc4c(C)ccc(C)c4n23)s1	MT stabilize HCS 20, b-catenin transl 63 (no result: ROMK mod)
N#Cc1ccc(S(=O)(=O)N2CCc3[nH]c4ccc(F)cc4c3C2)cc1	none (no result: MT stabilize HCS, ROMK mod)
CCC1CCCCN1C(=O)Cn1nc([N+](=O)[O-])c(Cl)c1C (centres undefined)	none
COCCCn1c2nc3ccccc3nc2c2c(=O)n(Cc3ccc(Cl)cc3)cnc21	none
Cn1c(=O)cc(SCC(=O)N2CCCC2)c2ccc(Cl)cc21	none
CCC1=Nc2cc(C(=O)NCc3ccco3)ccc2Sc2ccccc21	MT stabilize HCS 24, b-catenin transl 55
Cc1ccc(NC(=S)NC(=O)c2sc3ccccc3c2Cl)c(C(=O)O)c1	ROMK mod 4.5
COc1cccc(CN2CCN(Cc3cccc4nonc34)CC2CCO)c1 (centres undefined)	none
Cn1cccc1/C=N/NC(=O)c1cc(-c2cccs2)nc2ccccc12	MT stabilize HCS 17
C1CCC(C(CC2CCCCN2)C2CCCCC2)CC1 (centres undefined)	MT stabilize HCS 35 (no result: ROMK mod)
CCCCCCCN1N=C(C)C(C(=O)c2ccccc2)C1=O (centres undefined)	none
Cc1ccc(-n2nnnc2SCC(=O)c2cc(C)n(-c3cc(C)on3)c2C)cc1	MT stabilize HCS 7.5 (no result: ROMK mod)
COc1ccc(OC)c(C2C(C#N)=C(N)Oc3cc(N)ccc32)c1 (centres undefined)	none (no result: ROMK mod)
Cc1ccc(-c2cc(C(=O)O)n(-c3ccc(S(N)(=O)=O)cc3)n2)cc1	none
CC(=O)N(Cc1ccc(Br)cc1)c1cccc(C)c1C	b-catenin transl 52
COc1ccc(-c2cc(C(=O)Nc3c(C)n(C)n(-c4ccccc4)c3=O)no2)cc1OC	none (no result: b-catenin transl)
Cc1cccc(C(=O)OCC(=O)NCCCc2ccccc2)c1	none
COC(=O)[C@@]1(Cc2ccc(F)cc2)[C@H]2c3cc(C(=O)N(C)C)n(CCc4ccccn4)c3C[C@H]2CN1C(=O)c1ccccc1	none (no result: b-catenin transl)
CCOC(=O)c1[nH]c2ccc(OC)cc2c1NC(=O)c1nonc1C	none
CCOc1ccccc1NC(=O)c1ccccc1-c1nc(-c2ccccc2)no1	MT stabilize HCS 32 (no result: ROMK mod)
CC(=O)c1ccc(NC(=O)C2CC(=O)N(C(C)C)C2)cc1 (centres undefined)	none
